Measured values taken from ChEMBL document CHEMBL2169868, “Flavone-based novel antidiabetic and antidyslipidemic agents” (J Med Chem, 2012).
Calls of active or inactive are those of the source. The calls are words filed in the database; no cut-off is given here.

How the values were obtained:
[1] = Volume of distribution in Sprague-Dawley rat at 10 mg/kg, iv by LC-MS/MS method; format: ADME, organism-based; design: dose 10 mg/kg, route intravenous; details: in vivo
Summary of the method: (§1)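 Male Sprague−Dawley rats, 225 ± 25 g. Single tail-vein dose of 10 mg/kg in DMF/PG/water (5:4:1), 0.2 μ filtered. Blood drawn from 0.08 to 48 h. Plasma spun at 2000g for 10 min at 4 °C and kept at −60 °C. LC-MS/MS with linear range 0.78−400 ng/mL; noncompartmental parameters.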

Rattus norvegicus [2] = assay: Volume of distribution in Sprague-Dawley rat at 40 mg/kg, po by LC-MS/MS method; format: ADME, organism-based; design: dose 40 mg/kg, route oral; details: in vivo
Summary of the method: (§2)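 Male Sprague−Dawley rats fasted 10−12 h, then given a single 40 mg/kg oral gavage as an aqueous 0.5% methyl cellulose suspension. Blood drawn from 0.25 to 120 h. Plasma spun at 2000g for 10 min at 4 °C and stored at −60 °C. LC-MS/MS, linear range 0.78−400 ng/mL.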

[3] = Mean residence time in Sprague-Dawley rat at 10 mg/kg, iv by LC-MS/MS method; format: ADME, organism-based; design: dose 10 mg/kg, route intravenous; details: in vivo; summary of the method: as §1
[4] = Mean residence time in Sprague-Dawley rat at 40 mg/kg, po by LC-MS/MS method; format: ADME, organism-based; design: dose 40 mg/kg, route oral; details: in vivo; summary of the method: as §2
[5] = Plasma clearance in Sprague-Dawley rat at 10 mg/kg, iv by LC-MS/MS method; format: ADME, organism-based; design: dose 10 mg/kg, route intravenous; summary of the method: as §1
[6] = Plasma clearance in Sprague-Dawley rat at 40 mg/kg, po by LC-MS/MS method; format: ADME, organism-based; design: dose 40 mg/kg, route oral; summary of the method: as §2
[7] = Tmax in Sprague-Dawley rat at 40 mg/kg, po by LC-MS/MS method; format: ADME, organism-based; design: dose 40 mg/kg, route oral; details: in vivo; summary of the method: as §2
[8] = Cmax in Sprague-Dawley rat at 10 mg/kg, iv by LC-MS/MS method; format: ADME, organism-based; design: dose 10 mg/kg, route intravenous; details: in vivo; summary of the method: as §1
[9] = Cmax in Sprague-Dawley rat at 40 mg/kg, po by LC-MS/MS method; format: ADME, organism-based; design: dose 40 mg/kg, route oral; details: in vivo; summary of the method: as §2
Syrian golden hamster [10] = assay: Antidyslipidemic activity in high fructose and high-fat diet fed dyslipidemic Syrian golden hamster model assessed as reduction in body weight at 25 mg/kg/day for 7 days; format: functional, Mesocricetus auratus; design: scale not given: the % may be the effect or the level left
Summary of the method: (§3)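 Syrian golden hamsters fed high-fructose high-fat diet; oral dosing in 1% gum acacia at 10, 30, 100 mg/kg (or 25 mg/kg) for 7 days, sham control given vehicle; plasma TG, cholesterol, LDL-C, HDL-C, glycerol and NEFA (kits), lipoprotein lipase activity and body weight; % change versus HFD control, six hamsters per group.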

Syrian golden hamster [11] = assay: Antidyslipidemic activity in high fructose and high-fat diet fed dyslipidemic Syrian golden hamster model assessed as increase in HDL-cholesterol level at 25 mg/kg/day for 7 days; format: functional, Mesocricetus auratus
Syrian golden hamster [12] = assay: Antidyslipidemic activity in high fructose and high-fat diet fed dyslipidemic Syrian golden hamster model assessed as reduction in LDL-cholesterol level at 25 mg/kg/day for 7 days; format: functional, Mesocricetus auratus; design: scale not given: the % may be the effect or the level left; summary of the method: as §3
Syrian golden hamster [13] = assay: Antidyslipidemic activity in high fructose and high-fat diet fed dyslipidemic Syrian golden hamster model assessed as reduction in cholesterol level at 25 mg/kg/day for 7 days; format: functional, Mesocricetus auratus; design: scale not given: the % may be the effect or the level left
Syrian golden hamster [14] = assay: Antidyslipidemic activity in high fructose and high-fat diet fed dyslipidemic Syrian golden hamster model assessed as reduction in triglyceride level at 25 mg/kg/day for 7 days; format: functional, Mesocricetus auratus; design: scale not given: the % may be the effect or the level left
Summary of the method: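 HFD-fed Syrian golden hamsters, six per group, fed a high-fructose diet. Oral dosing in 1% gum acacia for 7 days. Sham group received vehicle. Plasma TG was measured and body weight tracked. Results given as % change versus HFD control.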

Syrian golden hamster [15] = assay: Antidyslipidemic activity in high fructose and high-fat diet fed dyslipidemic Syrian golden hamster model assessed as reduction in body weight at 100 mg/kg/day for 7 days; format: functional, organism-based; details: Mesocricetus auratus; summary of the method: as §3
Syrian golden hamster [16] = assay: Antidyslipidemic activity in high fructose and high-fat diet fed dyslipidemic Syrian golden hamster model assessed as increase in HDL-cholesterol level at 100 mg/kg/day for 7 days; format: functional, Mesocricetus auratus
Syrian golden hamster [17] = assay: Antidyslipidemic activity in high fructose and high-fat diet fed dyslipidemic Syrian golden hamster model assessed as reduction in LDL-cholesterol level at 100 mg/kg/day for 7 days; format: functional, Mesocricetus auratus; design: scale not given: the % may be the effect or the level left; summary of the method: as §3
Syrian golden hamster [18] = assay: Antidyslipidemic activity in high fructose and high-fat diet fed dyslipidemic Syrian golden hamster model assessed as reduction in cholesterol level at 100 mg/kg/day for 7 days; format: functional, Mesocricetus auratus; design: scale not given: the % may be the effect or the level left
Syrian golden hamster [19] = assay: Antidyslipidemic activity in high fructose and high-fat diet fed dyslipidemic Syrian golden hamster model assessed as reduction in triglyceride level at 100 mg/kg/day for 7 days; format: functional, Mesocricetus auratus; design: scale not given: the % may be the effect or the level left; summary of the method: as §3
Mus musculus [20] = assay: Reduction in body weight in diabetic C57BL/KsJ db/db mouse model in hyperglycemia at 25 mg/kg, po qd for 10 days relative to untreated control; format: functional
Summary of the method: (§4)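 db/db mice (C57BL/KsJ, 12−18 weeks, 40−50 g, glucose 200−350 mg/dL), housed at 23 ± 2.0 °C on a 12 h light cycle. Oral dosing daily for 10 days. Blood glucose checked each morning through day 9. Body weight recorded daily from day 1 to day 10. Mean % change versus vehicle, 5 mice per group; Student t test.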

Mus musculus [21] = assay: Antihyperglycemic activity in diabetic C57BL/KsJ db/db mouse model assessed as reduction in plasma insulin level in hyperglycemia at 25 mg/kg, po qd for 10 days; format: functional; design: scale not given: the % may be the effect or the level left
Summary of the method: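 db/db mice dosed orally every day for 10 days. On day 11, retro-orbital blood was drawn and plasma insulin measured. Mean % change versus vehicle-treated control, 5 mice per group; Student t test.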

Mus musculus [22] = assay: Antidyslipidemic activity in diabetic C57BL/KsJ db/db mouse model assessed as increase in plasma HDL-C/cholesterol ratio at 25 mg/kg, po qd for 10 days; format: functional
Summary of the method: (§5)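 db/db mice (blood glucose 200−350, TG 170−250, cholesterol 170−250, HDL-C 32−40 mg/dL) dosed orally at 25 mg/kg daily for 10 days; retro-orbital blood taken on day 11 for plasma TG, cholesterol and HDL-C (and HDL-C/CHOL ratio); mean % change versus vehicle control, 5 mice per group; Student t test.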

Mus musculus [23] = assay: Antidyslipidemic activity in diabetic C57BL/KsJ db/db mouse model assessed as reduction in plasma cholesterol level at 25 mg/kg, po qd for 10 days; format: functional; design: scale not given: the % may be the effect or the level left; summary of the method: as §5
Mus musculus [24] = assay: Antidyslipidemic activity in diabetic C57BL/KsJ db/db mouse model assessed as increase in plasma HDL-cholesterol level at 25 mg/kg, po qd for 10 days; format: functional; summary of the method: as §5
Mus musculus [25] = assay: Antidyslipidemic activity in diabetic C57BL/KsJ db/db mouse model assessed as reduction in plasma triglyceride level at 25 mg/kg, po qd for 10 days; format: functional; design: scale not given: the % may be the effect or the level left; summary of the method: as §5
Mus musculus [26] = assay: Antihyperglycemic activity in diabetic C57BL/KsJ db/db mouse model assessed as improvement in glucose tolerance in hyperglycemia at 25 mg/kg, po qd for 10 days; format: functional
Summary of the method: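 Male/female C57BL/KsJ db/db mice, 12−18 weeks, 40−50 g, selected for glucose 200−350 mg/dL. Oral dosing daily for 10 days. OGTT on day 10 after an overnight fast: compound at −30 min, then 3 g/kg oral glucose at 0 min. Glucose read at 30, 60, 90 and 120 min. AUC taken versus vehicle, 5 mice per group.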

Mus musculus [27] = assay: Antihyperglycemic activity in diabetic C57BL/KsJ db/db mouse model assessed as reduction in hyperglycemia at 25 mg/kg, po qd for 10 days; format: functional; design: scale not given: the % may be the effect or the level left; summary of the method: as §4
Rattus norvegicus [28] = assay: Antihyperlipidemic activity in Triton-induced dyslipidemic Wistar rat model assessed as reduction in phospholipid level at 100 mg/kg, po; format: functional; design: scale not given: the % may be the effect or the level left
Summary of the method: (§6)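 Male Wistar rats, 8−10 weeks, about 160 g, fed normal pellet diet. Triton X-100 given at 400 mg/kg ip; compound given orally in 1% gum acacia. Retro-orbital blood taken 18 h after Triton and serum separated at 1500g for 10 min. TG and cholesterol measured by kit. Mean % change versus dyslipidemic control, 5 animals.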

Rattus norvegicus [29] = assay: Antihyperlipidemic activity in Triton-induced dyslipidemic Wistar rat model assessed as reduction in cholesterol level at 100 mg/kg, po; format: functional; design: scale not given: the % may be the effect or the level left; summary of the method: as §6
Rattus norvegicus [30] = assay: Antihyperlipidemic activity in Triton-induced dyslipidemic Wistar rat model assessed as reduction in triglyceride level at 100 mg/kg, po; format: functional; design: scale not given: the % may be the effect or the level left; summary of the method: as §6
[31] = Oral bioavailability in Sprague-Dawley rat at 40 mg/kg by LC-MS/MS method; format: ADME, organism-based; details: in vivo; summary of the method: as §2
[32] = Elimination half life in Sprague-Dawley rat at 10 mg/kg, iv by LC-MS/MS method; format: ADME, organism-based; design: dose 10 mg/kg, route intravenous; details: in vivo, read-out: beta t1/2 (converted); summary of the method: as §1
[33] = Elimination half life in Sprague-Dawley rat at 40 mg/kg, po by LC-MS/MS method; format: ADME, organism-based; design: dose 40 mg/kg, route oral; details: in vivo, read-out: beta t1/2 (converted); summary of the method: as §2
Rattus norvegicus [34] = assay: AUC in Sprague-Dawley rat at 10 mg/kg, iv by LC-MS/MS method; details: in vivo
Rattus norvegicus [35] = assay: AUC in Sprague-Dawley rat at 40 mg/kg, po by LC-MS/MS method; details: in vivo

SMILES: CC(C)(C)NCC(O)COc1ccc2c(=O)cc(-c3cc(OCc4ccccc4)cc(OCc4ccccc4)c3)oc2c1 (racemic)
- Vd [1]: 69.4 L/kg
- Vd (Rattus norvegicus [2]): 96.73 L/kg
- MRT [3]: 22.8 h
- MRT [4]: 43.2 h
- clearance [5]: 60.8 mL/min/kg
- CL/F [6]: 57 mL/min/kg
- Tmax [7]: 8 h
- Cmax [8]: 998 ng/mL
- Cmax [9]: 60.9 ng/mL
- Activity (Syrian golden hamster [10]): 8.89%
- Activity (Syrian golden hamster [11]): 13.3%
- Activity (Syrian golden hamster [12]): 23.3%
- Activity (Syrian golden hamster [13]): 15.3%
- Activity (Syrian golden hamster [14]): 22.2%
- Activity (Syrian golden hamster [15]): Active
- Activity (Syrian golden hamster [16]): 20%
- Activity (Syrian golden hamster [17]): 61.9%
- Activity (Syrian golden hamster [18]): 22.9%
- Activity (Syrian golden hamster [19]): 61.5%
- Activity (Mus musculus [20]): inactive
- Activity (Mus musculus [21]): 30.6%
- Percent increase in HDL-C/cholesterol ratio vs vehicle (Mus musculus [22]): 55.7
- Activity (Mus musculus [23]): 22.3%
- Activity (Mus musculus [24]): 20.9%
- Activity (Mus musculus [25]): 20.1%
- Activity (Mus musculus [26]): 25.9%
- Activity (Mus musculus [27]): 38.3%
- Activity (Rattus norvegicus [28]): 18%
- Activity (Rattus norvegicus [29]): 21%
- Activity (Rattus norvegicus [30]): 9%
- bioavailability [31]: 29.5%
- half-life [32]: 16.3 h
- half-life [33]: 19.6 h
- AUC (Rattus norvegicus [34]): 2717.5 ng·h/mL
- AUC (Rattus norvegicus [35]): 3469.28 ng·h/mL
